Calls of active or inactive are those of the source. The calls are words filed in the database; no cut-off is given here.
Tests used:
[1] = biological target: T1, Free fatty acid receptor 1 (Homo sapiens, UniProt O14842); experiment: Agonist activity at human FFA1 expressed in CHO cells assessed as intracellular Ca2+ level at 100 nM measured for 90 secs by Fluo-4 AM-based FLIPR assay; format: functional, cell-based
Method in brief: (§1)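 CHO cells stably expressing human FFA1 (NM_005303), 15K cells/well, cultured overnight at 37 °C in 5% CO2. Cells were washed with HBSS, then loaded for 60 min at 37 °C with Fluo 4-AM 2.5 μg/mL, fatty acid-free BSA 0.1% and probenecid 2.5 mmol/L. Single screening concentration added and Ca2+ flux read on FLIPR Tetra for 90 s. Activity = (A−B)/(C−B)×100 against vehicle (B) and 10 μM γ-linolenic acid (C). Mean of three independent experiments.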

[2] = biological target: T1, Free fatty acid receptor 1; experiment: Agonist activity at human FFA1 expressed in CHO cells assessed as intracellular Ca2+ level measured for 90 secs by Fluo-4 AM-based FLIPR assay; format: functional, cell-based
Method in brief: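 Calcium flux in CHO cells stably expressing human FFA1, plated at 15K cells/well overnight, loaded 60 min at 37 °C with Fluo 4-AM (2.5 μg/mL), 0.1% fatty acid-free BSA and 2.5 mmol/L probenecid. Various concentrations added and read by FLIPR for 90 s. Response normalised to vehicle and 10 μM γ-linolenic acid. EC50 from concentration–response fit, mean of three independent determinations.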

[3] = biological target: T1, Free fatty acid receptor 1; experiment: Agonist activity at human FFA1 expressed in CHO cells assessed as intracellular Ca2+ level at 300 nM measured for 90 secs by Fluo-4 AM-based FLIPR assay; format: functional, cell-based; method in brief: as §1
Mus musculus [4] = experiment: Toxicity in ICR mouse assessed as hypoglycemic effect at 15 mg/kg, po measured up to 180 mins; format: organism-based; conditions: in vivo, 3 h
Method in brief: (§2)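 Normal male ICR mice, 10 weeks, fasted overnight (12 h), n = 6 per group. Single oral dose in 0.5% CMC vehicle, no glucose load. Tail-tip blood glucose by test strips at 0, 30, 60, 90, 120 and 180 min after dosing. Mean ± SEM for six animals, Student's t-test.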

Mus musculus [5] = experiment: Antihyperglycemic activity in STZ-induced type 2 diabetic C57BL/6 mouse model at 20 mg/kg, po administered as single dose 30 mins prior to glucose challenge measured up to 120 mins by OGTT; format: functional, organism-based
Method in brief: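 Male C57BL/6 mice fed 45%-fat diet for 4 weeks, given STZ 80 mg/kg i.p., then kept on high-fat diet another 4 weeks; fasting glucose ≥11.1 mmol/L counted as diabetic. After a 12 h fast, n = 6/group, oral dose in 0.5% CMC, then 2 g/kg glucose (20% solution) orally 30 min later. Tail blood at −30, 0, 15, 30, 45, 60, 120 min, read with glucose strips.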

Mus musculus [6] = experiment: Decrease in plasma glucose level in ICR mouse at 20 mg/kg, po administered as single dose 30 mins prior to glucose challenge measured up to 120 mins by OGTT; format: functional, organism-based
Method in brief: (§3)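 Male ICR mice, 10 weeks old, fasted 12 h and randomized (n = 6/group). Single oral dose in 0.5% CMC (10 mL/kg), followed 30 min later by oral glucose 3 g/kg as a 30% solution. Tail-vein blood at −30, 0, 15, 30, 45, 60 and 120 min, glucose read with test strips. Mean ± SEM, two-tailed Student's t-test against vehicle.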

Mus musculus [7] = experiment: Toxicity in ICR mouse assessed as hypoglycemic effect at 80 mg/kg, po measured up to 180 mins; format: organism-based; conditions: in vivo, 3 h; method in brief: as §2
Mus musculus [8] = experiment: Decrease in plasma glucose level in po dosed ICR mouse administered as single dose 30 mins prior to glucose challenge measured up to 120 mins by OGTT; format: functional, organism-based; method in brief: as §3

T1 sequence (O14842 whole entry): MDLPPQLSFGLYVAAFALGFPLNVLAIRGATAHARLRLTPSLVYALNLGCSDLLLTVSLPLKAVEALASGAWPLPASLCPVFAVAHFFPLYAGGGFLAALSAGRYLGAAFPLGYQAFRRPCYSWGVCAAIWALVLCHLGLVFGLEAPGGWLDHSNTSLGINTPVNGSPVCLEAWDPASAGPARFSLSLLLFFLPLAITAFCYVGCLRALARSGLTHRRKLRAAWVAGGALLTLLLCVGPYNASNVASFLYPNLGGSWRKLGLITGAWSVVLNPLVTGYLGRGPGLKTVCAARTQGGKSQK

Compound	Activity [1] [%]	Activity [3] [%]	further results
CCOc1ccc(COc2ccc3c(c2)OCC3CC(=O)O)cc1-n1c(C)ccc1C (stereo unspecified)	54.6		EC50 [2]: 61.2 nM
O=C(O)CC1COc2cc(OCc3cccc(N4CCOCC4)c3)ccc21 (stereo unspecified)	41.2	55.7	
COCc1cc(C)n(-c2cccc(COc3ccc4c(c3)OCC4CC(=O)O)c2)c1C (stereo unspecified)	31.7		
COc1ccc(Cl)cc1C(=O)NCCc1ccc(S(=O)(=O)NC(=O)NC2CCCCC2)cc1 [GLYBURIDE]			Activity (Mus musculus [4]): Toxic
Cc1cc(OCCCS(C)(=O)=O)cc(C)c1-c1cccc(COc2ccc3c(c2)OC[C@H]3CC(=O)O)c1			Activity (Mus musculus [5]): Active; Activity (Mus musculus [6]): Active
Cc1cc(C(=O)N(C)C)c(C)n1-c1cccc(COc2ccc3c(c2)OCC3CC(=O)O)c1 (stereo unspecified)	25.7		
Cc1ccc(C)n1-c1cccc(COc2ccc3c(c2)OCC3CC(=O)O)c1 (stereo unspecified)	59.9	71.3	EC50 [2]: 46.9 nM
O=C(O)CC1COc2cc(OCc3cccc(N4CCCC4)c3)ccc21 (stereo unspecified)	43.7	56.3	
COc1ccc(COc2ccc3c(c2)OCC3CC(=O)O)cc1-n1c(C)ccc1C (stereo unspecified)	63.8		Activity (Mus musculus [5]): Active; Activity (Mus musculus [7]): Non-toxic; Activity (Mus musculus [8]): Dose-dependent effect; EC50 [2]: 34.7 nM
O=C(O)CC1COc2cc(OCc3cccc(N4CCS(=O)(=O)CC4)c3)ccc21 (stereo unspecified)	8.28	25.9	
O=C(O)CC1COc2cc(OCc3cccc(N4CCSCC4)c3)ccc21 (stereo unspecified)	38.2	52.2	
O=C(O)CC1COc2cc(OCc3cccc(N4CCCCC4)c3)ccc21 (stereo unspecified)	34.6	50.3	
Cc1cccc(C)c1-c1cccc(COc2ccc3c(c2)OCC3CC(=O)O)c1 (stereo unspecified)	62.6	74.4	EC50 [2]: 38.4 nM
Cc1ccc(C)n1-c1cc(COc2ccc3c(c2)OCC3CC(=O)O)ccc1OCc1ccccc1 (stereo unspecified)	40.8		
O=C(O)CC1COc2cc(OCc3cccc(-n4cccc4)c3)ccc21 (stereo unspecified)	28.6	41.9	

Reference: ChEMBL document CHEMBL3779832, “Discovery of novel pyrrole-based scaffold as potent and orally bioavailable free fatty acid receptor 1 agonists for the treatment of type 2 diabetes” (Bioorg Med Chem, 2016)
